The source of these data is ChEMBL document CHEMBL3232767, “Synthesis of the antiproliferative agent hippuristanol and its analogues from hydrocortisone via Hg(II)-catalyzed spiroketalization: structure-activity relationship” (J Med Chem, 2014).

Active and inactive are the calls of the source. The rule behind the calls is not given here.

The experiment is filed under the species Oryctolagus cuniculus. The experiment can be described thus: Inhibition of translation in rabbit reticulocyte lysates using SP6 RNA polymerase at 10 uM by FF/HCV/Ren reporter gene assay. The experiment is classed as functional. The gist of the method:
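Bicistronic mRNA (cap-dependent FF, HCV IRES-driven Ren as internal standard) translated in vitro at 4 ng/μL in rabbit reticulocyte lysate; compounds at 10 μM final vs 0.5% DMSO vehicle; anisomycin as control. FF and Ren luciferase read by luminometer, normalized to vehicle set at 1; duplicates averaged, error of the mean given.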
In general terms: In a reporter assay the amount or activity of a reporter protein is the signal.
Turning to `C[C@H]1C[C@]2(O[C@H]3C[C@H]4[C@@H]5CC[C@H]6C[C@H](O)CC[C@]6(C)[C@H]5[C@@H](O)C[C@]4(C)[C@H]3[C@@]2(C)O)OC1(C)C`, the inhibition result is “Active”.

For the compound `C[C@H]1C[C@@]2(O[C@H]3C[C@H]4[C@@H]5CC[C@H]6C[C@H](N)CC[C@]6(C)[C@H]5[C@@H](O)C[C@]4(C)[C@H]3[C@@]2(C)O)OC1(C)C`, the inhibition entry is “inactive”.

Consider `COc1ccc(C[C@H]2NC[C@H](O)[C@H]2OC(C)=O)cc1`, for which the inhibition result was “Active”. For the compound `CC[C@@]1(O)[C@H]2[C@H](C[C@H]3[C@@H]4CC[C@H]5C[C@H](O)CC[C@]5(C)[C@H]4[C@@H](O)C[C@@]32C)O[C@@]12C[C@H](C)C(C)(C)O2`, the inhibition entry was “inactive”. Turning to `C[C@H]1C[C@]2(O[C@H]3C[C@H]4[C@@H]5CC[C@H]6C[C@H](O)CC[C@]6(C)[C@H]5[C@@H](O)C[C@]4(C)[C@H]3[C@]2(O)CO)OC1(C)C`, the inhibition result is “inactive”. Turning to `C[C@H]1C[C@@]2(O[C@H]3C[C@H]4[C@@H]5CC[C@H]6C[C@H](O)CC[C@]6(C)[C@H]5[C@@H](O)C[C@]4(C)[C@H]3[C@@]2(C)O)OC1(C)C`, the inhibition result was “Active”. As to `C[C@H]1C[C@]2(O[C@H]3C[C@H]4[C@@H]5CC[C@H]6C[C@H](O)CC[C@]6(C)[C@H]5[C@@H](O)C[C@]4(C)[C@H]3[C@H]2O)OC1(C)C`, the inhibition entry was “inactive”. Turning to `C[C@H]1C[C@@]2(O[C@H]3C[C@H]4[C@@H]5CC[C@H]6C[C@@H](O)CC[C@]6(C)[C@H]5[C@@H](O)C[C@]4(C)[C@H]3[C@@]2(C)O)OC1(C)C`, the inhibition result was “inactive”. In the case of `C[C@H]1C[C@@]2(O[C@H]3C[C@H]4[C@@H]5CC[C@H]6C[C@H](O)CC[C@]6(C)[C@H]5[C@@H](O)C[C@]4(C)[C@H]3[C@H]2O)OC1(C)C`, the inhibition entry is “inactive”. As to `CC[C@@]1(O)[C@H]2[C@H](C[C@H]3[C@@H]4CC[C@H]5C[C@H](O)CC[C@]5(C)[C@H]4[C@@H](O)C[C@@]32C)O[C@]12C[C@H](C)C(C)(C)O2`, the inhibition entry is “inactive”. Consider `C[C@H]1C[C@]2(O[C@H]3C[C@H]4[C@@H]5CC[C@H]6C[C@H](O)CC[C@]6(C)[C@H]5[C@@H](O)C[C@]4(C)[C@H]3C2=O)OC1(C)C`, for which the inhibition result is “inactive”.
